According to the array DNA melting data of Ke et al. (doi:10.1101/2024.01.08.574731):

How the values were obtained:
[1] = folding enthalpy; higher = less favourable; fluorescence melt of hairpins on a sequencing array, two-state fit; settings: sodium 0.088 M
In short: (§1)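 Cy3 signals were normalised both to pre-quench Cy3 and to control constructs. They came from library hairpins carrying annealed Cy3 and quencher oligos on a sequenced MiSeq flow cell, imaged in 50 mM Na-HEPES pH 8.0, 25 mM NaCl, in 2.5 °C steps up to 60 °C. Bootstrapped two-state fits gave melting temperature and folding enthalpy, and four replicates were combined by inverse variance. Fitted temperatures were then raised by 9.35 °C to match UV melts.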

[2] = melting temperature; fluorescence melt of hairpins on a sequencing array, two-state fit, raised by 9.35 °C to match UV melts; settings: sodium 0.088 M
In short: as §1

Row | Sequence | folding enthalpy [1] | Tm [2]
1 | GGATCCGAAAGGAAATCC ((((((....)))..))) | -108 kJ/mol | 38.2 °C
2 | GGATCCGAAAGGAGATCC ((((((....)))..))) | -100 kJ/mol | 44.8 °C
3 | GGATCCGAAAGGAGTTCC ((((((....)))..))) | -61.7 kJ/mol | 32.8 °C
4 | GGATCCGAAAGGATTTCC ((((((....)))..))) | -57.1 kJ/mol | 37.4 °C
5 | GGATCCGGAAACGAATCC ((((.((....)).)))) | -121 kJ/mol | 41.8 °C
6 | GGATCCGGAAACGGATTC (.(((((....))))).) | -65.8 kJ/mol | 52 °C
7 | GGATCGACGAAAGTCTCC (((..(((....)))))) | -44.1 kJ/mol | 27.9 °C
8 | GGATCGGAAACGATCC ((((((....)))))) | -120 kJ/mol | 66.2 °C
9 | GGATCGGGAAACCGACCC ((.((((....)))).)) | -133 kJ/mol | 47.7 °C
10 | GGATCGGGAAACCGGTTC (.(.(((....))).).) | -84.3 kJ/mol | 38.2 °C
11 | GGATCGGGAAACTGATCC (((((.(....).))))) | -164 kJ/mol | 52.4 °C
12 | GGATCGTCGAAAGACTCC (((..(((....)))))) | -49.2 kJ/mol | 28.9 °C
13 | GGATCTCGAAAGAGGTCC (((.(((....))).))) | -173 kJ/mol | 57.3 °C
14 | GGATCTCGAAAGAGTTCC (((.(((....))).))) | -115 kJ/mol | 46.1 °C
15 | GGATCTGGAAACGGATCC (((((.(....).))))) | -161 kJ/mol | 51.6 °C
16 | GGATGACGAAAGTCTCC (((.(((....)))))) | -83.8 kJ/mol | 48.6 °C
17 | GGATGAGAAATCATCC ((((((....)))))) | -177 kJ/mol | 52.9 °C
18 | GGATGCCCGAAAGGGTCC (((..(((....)))))) | -46.1 kJ/mol | 33.2 °C
19 | GGATGCGAAAGCACCTCC ((((((....)))..))) | -60.4 kJ/mol | 54.6 °C
20 | GGATGCGAAAGCACTTCC ((((((....)))..))) | -72.6 kJ/mol | 42.2 °C
21 | GGATGCGAAAGCAGTCC ((((((....))).))) | -93.3 kJ/mol | 52.4 °C
22 | GGATGGGCGAAAGCCTCC (((..(((....)))))) | -47.5 kJ/mol | 36.9 °C
23 | GGATGGGGAAACCCATTC (.(((((....))))).) | -91.9 kJ/mol | 47.5 °C

Row | Sequence | folding enthalpy [1] | Tm [2]
24 | GGATGTGGAAACACACCC ((.((((....)))).)) | -113 kJ/mol | 44.3 °C
25 | GGATTACCGAAAGGTTCC (((..(((....)))))) | -56.4 kJ/mol | 30.8 °C
26 | GGATTACGAAAGTAGTCC (((.(((....))).))) | -157 kJ/mol | 50.9 °C
27 | GGATTAGGAAACTAACCC ((.((((....)))).)) | -72.3 kJ/mol | 30.1 °C
28 | GGATTCCGAAAGGAGTCC (((.(((....))).))) | -174 kJ/mol | 55.6 °C
29 | GGATTCGAAAGAATATCC ((((((....)))..))) | -41.7 kJ/mol | 30.3 °C
30 | GGATTCGAAAGAATCC ((((((....)))))) | -159 kJ/mol | 62.9 °C
31 | GGATTCGAAAGAATTCC ((((((....))).))) | -85.4 kJ/mol | 42.6 °C
32 | GGATTCGGAAACGAACCC ((.((((....)))).)) | -107 kJ/mol | 45.6 °C
33 | GGATTCGGAAACGAATCC (((((((....))))))) | -150 kJ/mol | 67.1 °C
34 | GGATTCGGAAACGAGTCC (((.(((....))).))) | -150 kJ/mol | 51.1 °C
35 | GGATTTCGAAAGAATTCC (((.(((....))).))) | -130 kJ/mol | 42 °C
36 | GGATTTGCGAAAGCATCC (((..(((....)))))) | -68.8 kJ/mol | 38.9 °C
37 | GGCAAAGGAAACTCTGCC ((((.((....)).)))) | -134 kJ/mol | 36.2 °C
38 | GGCAACCGAAAGGTGCC (((.(((....)))))) | -140 kJ/mol | 66.4 °C
39 | GGCAACGAAAGTTAGCC ((((((....))).))) | -157 kJ/mol | 53.9 °C
40 | GGCAACGAAAGTTCAGCC ((((((....)))..))) | -102 kJ/mol | 41.1 °C
41 | GGCAACGAAAGTTCCGCC ((((((....)))..))) | -89.5 kJ/mol | 48.4 °C
42 | GGCAACGAAAGTTTCGCC ((((((....)))..))) | -79.3 kJ/mol | 41.8 °C
43 | GGCAACGAAAGTTTGCC ((((((....))).))) | -192 kJ/mol | 56.4 °C
44 | GGCAACGGAAACGCTGCC ((((.((....)).)))) | -175 kJ/mol | 53.6 °C
45 | GGCAACGGAAACGTCACC ((..(((....)))..)) | -58.2 kJ/mol | 26 °C
46 | GGCAACGGAAACGTTACC ((.((((....)))).)) | -125 kJ/mol | 45.1 °C

Row | Sequence | folding enthalpy [1] | Tm [2]
47 | GGCAATCGAAAGATGGCC (((.(((....))).))) | -175 kJ/mol | 57.8 °C
48 | GGCAATGGAAACATTGCC (((((((....))))))) | -176 kJ/mol | 67 °C
49 | GGCAATGGAAACGTTGCC (((((.(....).))))) | -237 kJ/mol | 54.5 °C
50 | GGCAATGGAAACGTTGTC (.(((.(....).))).) | -108 kJ/mol | 35.8 °C
51 | GGCACAGAAATGTGCC ((((((....)))))) | -150 kJ/mol | 66.5 °C
52 | GGCACAGGAAACCATGCC ((((..(....)..)))) | -68.1 kJ/mol | 36.1 °C
53 | GGCACAGGAAACTACGCC (((..((....))..))) | -125 kJ/mol | 39.8 °C
54 | GGCACCCGAAAGGGCGCC (((.(((....))).))) | -133 kJ/mol | 69 °C
55 | GGCACCGAAAGGTGAGCC ((((((....)))..))) | -55.8 kJ/mol | 52.6 °C
56 | GGCACCGAAAGGTTGGCC ((((((....)))..))) | -117 kJ/mol | 53.3 °C
57 | GGCACCGCGAAAGCGGCC (((..(((....)))))) | -35.7 kJ/mol | 40 °C
58 | GGCACCGGAAACAGTGCC (((((.(....).))))) | -129 kJ/mol | 53.9 °C
59 | GGCACCGGAAACGGTGTC (.(((((....))))).) | -104 kJ/mol | 59.9 °C
60 | GGCACGGGAAACCACGCC (((..((....))..))) | -121 kJ/mol | 46.2 °C
61 | GGCACGGGAAACCGCGCC (((.(((....))).))) | -184 kJ/mol | 63.5 °C
62 | GGCACGGGAAACTGTGCC (((((.(....).))))) | -173 kJ/mol | 62.2 °C
63 | GGCACTTCGAAAGAAGCC (((..(((....)))))) | -38.3 kJ/mol | 32.2 °C
64 | GGCAGACGAAAGTCAGCC (((.(((....))).))) | -137 kJ/mol | 64.4 °C
65 | GGCAGACGAAAGTCCGCC (((.(((....))).))) | -164 kJ/mol | 60.2 °C
66 | GGCAGAGGAAACTCCGCC (((.(((....))).))) | -118 kJ/mol | 47.5 °C
67 | GGCAGAGGAAACTCTGCC (((((((....))))))) | -168 kJ/mol | 67.6 °C
68 | GGCAGCGAAAGCTCAGCC ((((((....)))..))) | -76.9 kJ/mol | 51 °C
69 | GGCAGCGAAAGCTCGCC ((((((....))).))) | -94.1 kJ/mol | 61.4 °C

Row | Sequence | folding enthalpy [1] | Tm [2]
70 | GGCAGCGAAAGCTCTGCC ((((((....)))..))) | -102 kJ/mol | 52.4 °C
71 | GGCAGCGAAAGCTGAGCC ((((((....)))..))) | -59.1 kJ/mol | 51.9 °C
72 | GGCAGCGAAAGCTTTGCC ((((((....)))..))) | -75.6 kJ/mol | 51.6 °C
73 | GGCAGCGGAAACACTGCC (((((.(....).))))) | -171 kJ/mol | 55.1 °C
74 | GGCAGGGAAACCTGCC ((((((....)))))) | -127 kJ/mol | 69.3 °C
75 | GGCAGGTCGAAAGACGCC (((..(((....)))))) | -101 kJ/mol | 53.5 °C
76 | GGCAGTCGAAAGACGGCC (((.(((....))).))) | -152 kJ/mol | 67.8 °C
77 | GGCATACCGAAAGGTGCC (((..(((....)))))) | -165 kJ/mol | 53.3 °C
78 | GGCATAGGAAACCATGCC (((((.(....).))))) | -126 kJ/mol | 48.7 °C
79 | GGCATCCCGAAAGGGGCC (((..(((....)))))) | -79 kJ/mol | 52.3 °C
80 | GGCATCGAAAGATATGCC ((((((....)))..))) | -118 kJ/mol | 47.5 °C
81 | GGCATCGAAAGATGAGCC ((((((....)))..))) | -71.3 kJ/mol | 44.1 °C
82 | GGCATCGAAAGATTGGCC ((((((....)))..))) | -92.7 kJ/mol | 44.2 °C
83 | GGCATGCCGAAAGGCGCC (((..(((....)))))) | -66.8 kJ/mol | 57.5 °C
84 | GGCATGGGAAACTGTGCC ((((..(....)..)))) | -125 kJ/mol | 48.2 °C
85 | GGCATTACGAAAGTAGCC (((..(((....)))))) | -91 kJ/mol | 43.1 °C
86 | GGCATTGAAAAATGCC ((((((....)))))) | -151 kJ/mol | 61.5 °C
87 | GGCATTGGAAACAATACC ((.((((....)))).)) | -106 kJ/mol | 36.6 °C
88 | GGCATTGGAAACAGTGTC (.((.((....)).)).) | -71 kJ/mol | 31.9 °C
89 | GGCATTGGAAACGATGCC (((((.(....).))))) | -178 kJ/mol | 55.6 °C
90 | GGCATTTCGAAAGAAGCC (((..(((....)))))) | -84.5 kJ/mol | 34.4 °C
91 | GGCCAACGAAAGTTGCC (((.(((....)))))) | -83.6 kJ/mol | 54.3 °C
